Experimental data published in ChEMBL document CHEMBL4190393, “Specific Stereoisomeric Conformations Determine the Drug Potency of Cladosporin Scaffold against Malarial Parasite” (J Med Chem, 2018).

How the values were obtained:
[1] = biological target: Lysine--tRNA ligase (Plasmodium falciparum (isolate 3D7)) (UniProt Q8IDJ8); test: Binding affinity to Plasmodium falciparum KRS expressed in Escherichia coli BL21 by thermal shift assay
Summary of the method: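 Protein thermal shift assay with PfKRS at 2 μM in the presence of L-lysine. Binding is reported as the shift in melting temperature (ΔTm, °C) of the enzyme when the compound is added.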

[2] = biological target: Lysine--tRNA ligase (Plasmodium falciparum (isolate 3D7), UniProt Q8IDJ8); test: Inhibition of Plasmodium falciparum KRS expressed in Escherichia coli BL21 using tRNA(Lys) as substrate after 45 mins in presence of L-lysine by AMP-GLO assay
[3] = biological target: T1, Lysine--tRNA ligase (Homo sapiens, UniProt Q15046); test: Binding affinity to human KRS expressed in Escherichia coli BL21 by thermal shift assay
Summary of the method: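 Protein thermal shift assay with Hs-KRS at 4 μM in the presence of L-lysine; binding read out as the shift in melting temperature (ΔTm, °C) produced by each ligand.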
Target sequence in this assay (Q15046 2-597 limits assumed): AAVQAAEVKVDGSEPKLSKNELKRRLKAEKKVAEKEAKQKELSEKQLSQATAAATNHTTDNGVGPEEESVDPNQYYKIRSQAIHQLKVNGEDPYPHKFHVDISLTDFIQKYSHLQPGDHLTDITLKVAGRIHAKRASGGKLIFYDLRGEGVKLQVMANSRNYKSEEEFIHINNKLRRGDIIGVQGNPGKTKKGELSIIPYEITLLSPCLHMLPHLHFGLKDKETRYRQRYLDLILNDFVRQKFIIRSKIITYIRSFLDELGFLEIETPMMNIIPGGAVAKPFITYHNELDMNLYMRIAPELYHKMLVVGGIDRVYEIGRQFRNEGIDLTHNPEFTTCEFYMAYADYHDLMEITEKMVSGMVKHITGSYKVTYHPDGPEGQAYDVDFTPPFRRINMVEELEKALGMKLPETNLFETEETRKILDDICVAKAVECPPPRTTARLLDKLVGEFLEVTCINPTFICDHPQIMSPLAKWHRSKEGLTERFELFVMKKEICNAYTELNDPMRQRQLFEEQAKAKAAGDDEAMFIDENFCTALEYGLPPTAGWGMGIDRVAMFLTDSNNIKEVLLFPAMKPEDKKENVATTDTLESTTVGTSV

[4] = biological target: T1, Lysine--tRNA ligase; test: Inhibition of human KRS expressed in Escherichia coli BL21 using tRNA(Lys) as substrate after 1 hr in presence of L-lysine by AMP-GLO assay
Target sequence in this assay (Q15046 whole entry): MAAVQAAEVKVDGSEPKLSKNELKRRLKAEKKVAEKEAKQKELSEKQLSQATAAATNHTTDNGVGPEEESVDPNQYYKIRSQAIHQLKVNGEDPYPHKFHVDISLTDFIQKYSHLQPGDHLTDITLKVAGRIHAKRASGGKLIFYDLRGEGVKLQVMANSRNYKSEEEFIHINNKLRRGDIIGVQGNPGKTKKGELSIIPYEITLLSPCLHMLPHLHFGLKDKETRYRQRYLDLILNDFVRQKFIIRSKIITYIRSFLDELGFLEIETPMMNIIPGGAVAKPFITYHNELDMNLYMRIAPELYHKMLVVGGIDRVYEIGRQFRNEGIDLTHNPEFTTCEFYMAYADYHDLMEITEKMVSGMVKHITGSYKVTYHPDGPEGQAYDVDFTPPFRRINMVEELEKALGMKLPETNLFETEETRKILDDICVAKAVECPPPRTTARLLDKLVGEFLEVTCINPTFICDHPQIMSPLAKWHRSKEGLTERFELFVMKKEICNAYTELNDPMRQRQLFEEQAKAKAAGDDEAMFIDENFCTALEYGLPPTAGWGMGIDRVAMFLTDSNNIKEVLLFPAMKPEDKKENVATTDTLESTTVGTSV

[5] = test system: Plasmodium falciparum; test: Antiparasitic activity against Plasmodium falciparum 3D7 infected in human erythrocytes after 48 hrs by SYBR green-1 staining based assay; type: functional, organism-based; conditions: 3D7, 48 h
[6] = Selectivity ratio of IC50 for human KRS to IC50 for Plasmodium falciparum KRS

Sequence of Lysine--tRNA ligase (Plasmodium falciparum (isolate 3D7), UniProt Q8IDJ8) (Q8IDJ8 whole entry): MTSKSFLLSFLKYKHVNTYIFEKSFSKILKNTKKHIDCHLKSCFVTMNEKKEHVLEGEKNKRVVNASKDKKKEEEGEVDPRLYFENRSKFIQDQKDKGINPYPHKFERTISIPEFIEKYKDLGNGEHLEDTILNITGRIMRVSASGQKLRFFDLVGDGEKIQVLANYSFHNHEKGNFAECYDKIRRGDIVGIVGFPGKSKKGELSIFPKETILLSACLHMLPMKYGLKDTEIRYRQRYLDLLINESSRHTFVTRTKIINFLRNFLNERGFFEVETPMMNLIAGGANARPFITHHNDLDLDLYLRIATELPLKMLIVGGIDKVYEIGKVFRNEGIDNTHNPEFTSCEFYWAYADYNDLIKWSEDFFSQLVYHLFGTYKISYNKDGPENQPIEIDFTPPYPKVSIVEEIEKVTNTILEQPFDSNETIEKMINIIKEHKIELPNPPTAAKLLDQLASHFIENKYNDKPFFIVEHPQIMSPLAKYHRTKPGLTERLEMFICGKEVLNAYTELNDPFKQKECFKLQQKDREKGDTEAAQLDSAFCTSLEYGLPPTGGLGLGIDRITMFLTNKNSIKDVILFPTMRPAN
Sequence of Lysine--tRNA ligase (Plasmodium falciparum (isolate 3D7)) (Q8IDJ8 1-583): as the sequence (Q8IDJ8 whole entry) above

| SMILES | ΔTm [1] | IC50 [2] | ΔTm [3] | IC50 [4] | EC50 [5] | Ratio IC50 [6] |
| --- | --- | --- | --- | --- | --- | --- |
| C[C@H]1CCC[C@@H](C[C@@H]2Cc3cc(O)cc(O)c3C(=O)O2)O1 | 11.4 °C | 29 µM | 1.1 °C | > 100 µM | > 2 µM |  |
| C[C@H]1CCC[C@H](C[C@@H]2Cc3cc(O)cc(O)c3C(=O)O2)O1 | 14.3 °C | 4.64 µM | 0.5 °C | > 100 µM | 1.6 µM |  |
| C[C@@H]1CCC[C@H](C[C@H]2Cc3cc(O)cc(O)c3C(=O)O2)O1 | 16.2 °C | 0.29 µM | 1 °C | > 100 µM | 0.27 µM |  |
| C[C@@H]1CCC[C@H](C[C@@H]2Cc3cc(O)cc(O)c3C(=O)O2)O1 | 11.8 °C | 21.3 µM | 0.3 °C | > 100 µM | > 2 µM |  |
| C[C@H]1CCC[C@H](C[C@H]2Cc3cc(O)cc(O)c3C(=O)O2)O1 [CLADOSPORIN] | 17.3 °C | 0.12 µM | 1.3 °C | 105 µM | 0.04 µM | 840 |
| C[C@H]1CCC[C@@H](C[C@H]2Cc3cc(O)cc(O)c3C(=O)O2)O1 | 15.6 °C | 5.8 µM | 0.1 °C | > 100 µM | 1.1 µM |  |
| C[C@@H]1CCC[C@@H](C[C@H]2Cc3cc(O)cc(O)c3C(=O)O2)O1 | 13.5 °C | 7.25 µM | 1.1 °C | > 100 µM | 1.15 µM |  |
| C[C@@H]1CCC[C@@H](C[C@@H]2Cc3cc(O)cc(O)c3C(=O)O2)O1 | 7.9 °C | 50 µM | -0.9 °C | > 100 µM | > 2 µM |  |
